HKDC1 act – activators of human hexokinase HKDC1; Q2TB90; recombinant HKDC1, G6PDH/diaphorase resazurin fluorescence; active compounds read low; activity change, negative = activation, % at 20 µM; actives 0.056% (n = 340,000); AID 493187;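 active = activation of 40% or more at 20 µM, a change of -40% or lower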
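system = in-house human HKDC1 enzyme, G6PDH and diaphorase coupling enzymes | amount = HKDC1 5 µg/mL | measured by = resorufin fluorescence from 100 µM resazurin, NADP 1 mM, Ex 525/Em 613 nm | times = enzyme reaction 90 min, room temperature, in dark | doses = single compound dose of 20 µM, 1% DMSO final | medium = Tris/MgCl2 buffer, pH 8.0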
Numbers without * were called inactive. A selection follows.

SMILES	HKDC1 act
CC(=NNC(=S)N1CC2CCC(CC2)C1)c1nccs1	-43.2*
O=c1[nH]c(O)c(/C=C2/C=CC(c3cc(Cl)ccc3Cl)=N2)c(=O)[nH]1	40.4
CCOC(=O)c1c(-n2c(C)cc(/C=C3\C(=O)NC(=O)N(C)C3=O)c2C)sc2c1CCCC2	51.2
CCOC(=O)c1c(-n2c(C)cc(C=C3C(=O)NC(=S)NC3=O)c2C)sc2c1CCCC2	58.6
O=C(O)CC1OCC=C2CN3CCC45C6=CC(=O)C(=O)C([N+](=O)[O-])=C6NC4C1C2CC35 (configuration not stated)	42.5

Compound activity deposited in PubChem BioAssay by Sanford-Burnham Center for Chemical Genomics.
